Calls of active or inactive are those of the source. The calls are words filed in the database; no cut-off is given here.
Legend:
BaF3 [1] = assay: Antiproliferative activity against murine BaF3 cells expressing NPM/ALK L256T mutant by [3H]thymidine uptake assay; format: functional, cell-based; details: Mus musculus
Summary of the method: (§1)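 IL-3-independent BaF3 clones stably transfected (electroporation, G418 selection) with human NPM/ALK, WT or L256T; RPMI 1640 + 10% FBS, 37 °C, 5% CO2. Seeded 10^4/well, exposed to inhibitor (0-4 µM range in figure) or vehicle for 8-48 h; 3[H]-thymidine uptake.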

BaF3 [2] = assay: Induction of cell death of murine BaF3 cells expressing NPM/ALK L256T mutant by trypan blue exclusion assay; format: functional, cell-based; details: Mus musculus
BaF3 [3] = assay: Antiproliferative activity against murine BaF3 cells expressing wild type NPM/ALK by [3H]thymidine uptake assay; format: functional, cell-based; details: Mus musculus; summary of the method: as §1
[4] = target: T1, NPM/ALK (Nucleophosmin/ALK tyrosine kinase receptor) (Homo sapiens, UniProt P06748+Q9UM73, L256T); assay: Inhibition of NPM/ALK L256T mutant kinase activity in BaF3 cells by radioenzymatic assay; format: cell-based
[5] = target: T1, NPM/ALK (Nucleophosmin/ALK tyrosine kinase receptor); assay: Inhibition of NPM/ALK L256T mutant autophosphorylation activity in BaF3 cells by antiphosphotyrosine immunoblotting assay; format: cell-based
[6] = target: T2, NPM/ALK (Nucleophosmin/ALK tyrosine kinase receptor) (Homo sapiens, UniProt Q9UM73); assay: Inhibition of wild type NPM/ALK kinase activity in BaF3 cells by radioenzymatic assay; format: cell-based
[7] = target: T2, NPM/ALK (Nucleophosmin/ALK tyrosine kinase receptor); assay: Inhibition of wild type NPM/ALK autophosphorylation activity in BaF3 cells by antiphosphotyrosine immunoblotting assay; format: cell-based

T2 sequence (Q9UM73 whole entry): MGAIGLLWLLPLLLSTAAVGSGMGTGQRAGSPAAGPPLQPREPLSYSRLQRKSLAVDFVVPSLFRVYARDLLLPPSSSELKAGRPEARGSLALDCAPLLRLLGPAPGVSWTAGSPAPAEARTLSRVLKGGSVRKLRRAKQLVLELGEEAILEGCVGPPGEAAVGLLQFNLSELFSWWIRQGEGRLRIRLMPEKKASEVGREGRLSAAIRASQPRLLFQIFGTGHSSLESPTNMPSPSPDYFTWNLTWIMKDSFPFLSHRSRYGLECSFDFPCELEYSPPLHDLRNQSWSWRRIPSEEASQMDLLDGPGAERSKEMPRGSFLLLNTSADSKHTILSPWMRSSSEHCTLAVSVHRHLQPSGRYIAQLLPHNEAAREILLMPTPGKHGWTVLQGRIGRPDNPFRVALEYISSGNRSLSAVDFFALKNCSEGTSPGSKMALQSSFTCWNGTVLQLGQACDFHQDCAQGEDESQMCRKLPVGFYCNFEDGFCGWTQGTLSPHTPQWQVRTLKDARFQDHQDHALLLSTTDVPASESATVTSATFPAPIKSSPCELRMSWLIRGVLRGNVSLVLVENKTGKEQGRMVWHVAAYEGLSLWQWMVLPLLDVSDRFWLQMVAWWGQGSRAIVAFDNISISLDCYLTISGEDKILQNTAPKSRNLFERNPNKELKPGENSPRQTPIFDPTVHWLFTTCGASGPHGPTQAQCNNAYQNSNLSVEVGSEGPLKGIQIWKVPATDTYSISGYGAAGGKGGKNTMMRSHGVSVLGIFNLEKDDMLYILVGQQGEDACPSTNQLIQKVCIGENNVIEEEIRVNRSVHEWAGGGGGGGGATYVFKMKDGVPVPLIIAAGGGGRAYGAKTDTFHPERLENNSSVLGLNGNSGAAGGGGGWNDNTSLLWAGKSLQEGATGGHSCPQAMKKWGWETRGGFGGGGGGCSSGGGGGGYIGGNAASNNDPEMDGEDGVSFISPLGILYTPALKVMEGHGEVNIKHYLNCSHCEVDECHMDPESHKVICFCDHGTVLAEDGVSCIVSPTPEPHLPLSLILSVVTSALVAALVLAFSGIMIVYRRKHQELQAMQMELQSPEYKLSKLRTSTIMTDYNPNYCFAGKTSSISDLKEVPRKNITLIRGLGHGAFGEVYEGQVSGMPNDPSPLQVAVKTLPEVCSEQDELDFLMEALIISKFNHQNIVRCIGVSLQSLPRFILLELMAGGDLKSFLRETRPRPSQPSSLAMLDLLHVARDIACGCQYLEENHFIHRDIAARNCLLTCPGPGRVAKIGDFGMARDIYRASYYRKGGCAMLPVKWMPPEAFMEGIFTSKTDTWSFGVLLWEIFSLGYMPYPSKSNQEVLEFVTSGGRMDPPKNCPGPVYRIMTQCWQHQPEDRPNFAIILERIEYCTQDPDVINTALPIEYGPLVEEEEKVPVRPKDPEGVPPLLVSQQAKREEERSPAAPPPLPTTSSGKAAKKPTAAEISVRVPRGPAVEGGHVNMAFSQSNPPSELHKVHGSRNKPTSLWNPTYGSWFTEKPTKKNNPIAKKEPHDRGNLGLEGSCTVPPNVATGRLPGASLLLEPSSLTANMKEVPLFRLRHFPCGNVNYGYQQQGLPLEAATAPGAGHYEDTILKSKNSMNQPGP
T2 sequence (P06748 whole entry, further chain): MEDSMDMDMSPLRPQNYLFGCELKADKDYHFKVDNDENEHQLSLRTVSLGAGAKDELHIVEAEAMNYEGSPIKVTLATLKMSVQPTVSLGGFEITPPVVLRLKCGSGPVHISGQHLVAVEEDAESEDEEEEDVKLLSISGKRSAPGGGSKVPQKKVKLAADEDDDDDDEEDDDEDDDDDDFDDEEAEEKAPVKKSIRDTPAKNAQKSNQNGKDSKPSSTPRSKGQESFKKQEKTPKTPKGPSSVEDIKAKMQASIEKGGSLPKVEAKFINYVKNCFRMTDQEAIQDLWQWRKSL
T1 sequence (P06748 whole entry, stated change not applied): as the sequence (P06748 whole entry, further chain) above
T1 sequence (Q9UM73 19-1620 L256T limits assumed, stated change not applied): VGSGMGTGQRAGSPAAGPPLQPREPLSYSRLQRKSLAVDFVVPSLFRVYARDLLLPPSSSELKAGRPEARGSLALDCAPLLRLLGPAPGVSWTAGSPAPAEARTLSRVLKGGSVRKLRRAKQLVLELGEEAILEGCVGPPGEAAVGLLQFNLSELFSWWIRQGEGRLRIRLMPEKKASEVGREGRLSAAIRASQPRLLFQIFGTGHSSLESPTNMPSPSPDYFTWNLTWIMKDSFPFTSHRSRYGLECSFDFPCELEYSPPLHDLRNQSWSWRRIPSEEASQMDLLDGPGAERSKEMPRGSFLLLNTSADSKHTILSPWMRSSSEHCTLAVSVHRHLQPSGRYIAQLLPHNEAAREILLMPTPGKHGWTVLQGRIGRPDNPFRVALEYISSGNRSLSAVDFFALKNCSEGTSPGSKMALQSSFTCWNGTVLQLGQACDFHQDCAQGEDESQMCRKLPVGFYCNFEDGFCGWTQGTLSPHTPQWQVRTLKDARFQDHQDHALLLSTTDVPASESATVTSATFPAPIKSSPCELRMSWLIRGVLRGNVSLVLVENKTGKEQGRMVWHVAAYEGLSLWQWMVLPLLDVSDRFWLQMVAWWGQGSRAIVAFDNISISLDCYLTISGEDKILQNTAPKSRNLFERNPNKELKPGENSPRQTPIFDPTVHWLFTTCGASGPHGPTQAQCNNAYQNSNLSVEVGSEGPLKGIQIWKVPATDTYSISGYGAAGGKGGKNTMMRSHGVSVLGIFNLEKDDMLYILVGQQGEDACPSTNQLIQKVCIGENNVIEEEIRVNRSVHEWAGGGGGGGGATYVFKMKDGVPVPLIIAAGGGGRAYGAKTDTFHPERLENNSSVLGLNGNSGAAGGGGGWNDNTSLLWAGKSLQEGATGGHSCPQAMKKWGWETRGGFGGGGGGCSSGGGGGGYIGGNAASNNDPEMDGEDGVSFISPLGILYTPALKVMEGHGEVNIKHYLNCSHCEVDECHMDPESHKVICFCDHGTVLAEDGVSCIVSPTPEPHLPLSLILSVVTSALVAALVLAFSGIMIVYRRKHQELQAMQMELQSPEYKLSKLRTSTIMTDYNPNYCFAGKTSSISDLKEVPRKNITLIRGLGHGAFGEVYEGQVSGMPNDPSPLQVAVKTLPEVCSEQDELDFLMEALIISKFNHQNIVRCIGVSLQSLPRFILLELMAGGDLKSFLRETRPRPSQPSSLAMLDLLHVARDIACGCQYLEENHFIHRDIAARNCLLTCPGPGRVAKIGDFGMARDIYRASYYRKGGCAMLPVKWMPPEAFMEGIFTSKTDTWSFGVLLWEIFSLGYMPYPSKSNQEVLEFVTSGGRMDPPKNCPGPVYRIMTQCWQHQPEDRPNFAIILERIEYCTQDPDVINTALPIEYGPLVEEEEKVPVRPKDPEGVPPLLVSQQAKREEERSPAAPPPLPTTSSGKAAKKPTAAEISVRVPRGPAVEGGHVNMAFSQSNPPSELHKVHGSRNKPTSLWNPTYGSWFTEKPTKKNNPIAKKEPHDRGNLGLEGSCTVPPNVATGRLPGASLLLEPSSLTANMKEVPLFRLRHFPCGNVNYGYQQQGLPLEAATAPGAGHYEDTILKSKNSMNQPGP

SMILES	IC50 (BaF3 [1])	Activity (BaF3 [2])	IC50 (BaF3 [3])	IC50 [4]	IC50 [5]	IC50 [6]	IC50 [7]
CSc1cccc(Nc2ncc3cc(-c4c(Cl)cccc4Cl)c(=O)n(C)c3n2)c1	1800 nM	Active	2000 nM	–	–	–	–
COc1cc(Nc2c(C#N)cnc3cc(OCCCN4CCN(C)CC4)c(OC)cc23)c(Cl)cc1Cl [BOSUTINIB]	200 nM	Active	1000 nM	150 nM	200 nM	> 10000 nM	> 20000 nM
Cc1ccc(NC(=O)c2ccc(CN3CCN(C)CC3)cc2)cc1Nc1nccc(-c2cccnc2)n1 [IMATINIB]	9100 nM	–	7100 nM	–	–	–	–

— ChEMBL document CHEMBL1137261, “Structural insights into the ATP binding pocket of the anaplastic lymphoma kinase by site-directed mutagenesis, inhibitor binding analysis, and homology modeling” (J Med Chem, 2006)
